Assays:
Type in all cases: cell-based
[1] = molecular target: Nuclear receptor subfamily 4 group A member 2 (Homo sapiens) (UniProt P43354); experiment: Modulation of full length human Nurr1 expressed in SKNBE(2) cells co-transfected with RXRalpha and luciferase reporter plasmid harboring NurRE response element assessed as increase in luciferase activity incubated for 18 hrs by luciferase reporter-gene assay; conditions: SKNBE2, filed as modulator
In short: (§1)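 SK-N-BE(2)-C cells were kept in 1:1 EMEM/F12 with 10% FBS at 37°C and 5% CO2. They were cotransfected with full-length Nurr1 (1 μg), full-length RXRα (1 μg) and 3xNBRE- or 3xNurRE-luc reporter (6 μg) for 18 h, replated at 10,000 cells/well for 4 h, and then treated with ligand or vehicle in quadruplicate for 18 h. The readout was luciferase luminescence as fold over vehicle, reported as mean ± s.e.m. (n=4) from 2 independent experiments, one-way ANOVA.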

[2] = molecular target: Nuclear receptor subfamily 4 group A member 2 (Homo sapiens) (UniProt P43354); experiment: Modulation of full length human Nurr1 expressed in SKNBE(2) cells co-transfected with luciferase reporter plasmid harboring NurRE response element assessed as increase in luciferase activity incubated for 18 hrs by luciferase reporter-gene assay; conditions: SKNBE2, filed as modulator
In short: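 Transfection of SK-N-BE(2)-C cells (1:1 EMEM/F12, 10% FBS, 37°C, 5% CO2) used full-length Nurr1 alone (2 μg, no RXRα) with 3xNBRE- or 3xNurRE-luciferase reporter (6 μg) for 18 h. Cells were replated at 10,000/well for 4 h, then exposed to ligand or vehicle in quadruplicate for 18 h. Luminescence was expressed as fold over vehicle, as mean ± s.e.m. (n=4) from 2 independent experiments, one-way ANOVA against vehicle.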

[3] = molecular target: Nuclear receptor subfamily 4 group A member 2 (Homo sapiens) (UniProt P43354); experiment: Modulation of full length human Nurr1 expressed in PC12 cells co-transfected with RXRalpha and luciferase reporter plasmid harboring NurRE response element assessed as increase in luciferase activity incubated for 18 hrs by luciferase reporter-gene assay; conditions: PC-12, filed as modulator
In short: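 PC12 cells were grown at 37°C and 5% CO2 in […] medium with 15% horse serum and 2.5% FBS. They were transfected with full-length Nurr1 (1 μg) plus full-length RXRα (1 μg) and 3xNBRE- or 3xNurRE-luciferase reporter (6 μg) for 18 h, then replated at 10,000 cells/well for 4 h. Ligand or vehicle (water, ethanol or DMSO) was added in quadruplicate for 18 h. Luminescence was read as fold change over vehicle. Results are mean ± s.e.m., n=4, from 2 independent experiments, analysed by one-way ANOVA against vehicle.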

[4] = molecular target: Nuclear receptor subfamily 4 group A member 2 (Homo sapiens) (UniProt P43354); experiment: Modulation of full length human Nurr1 expressed in HEK293T cells co-transfected with RXRalpha and luciferase reporter plasmid harboring NurRE response element assessed as increase in luciferase activity incubated for 18 hrs by luciferase reporter-gene assay; conditions: filed as modulator
In short: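 Full-length Nurr1 plasmid, alone (2 μg) or 1 μg plus full-length RXRα (1 μg), cotransfected with 3xNBRE- or 3xNurRE-luciferase reporter (6 μg) using Lipofectamine 2000, 18 h. Cells replated at 10,000/well for 4 h. Four ligand concentrations, or vehicle (water, ethanol or DMSO), added in quadruplicate for 18 h. Luciferase read. Fold change vs vehicle, mean ± s.e.m., one-way ANOVA vs vehicle.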

[5] = molecular target: Nuclear receptor subfamily 4 group A member 2 (Homo sapiens) (UniProt P43354); experiment: Modulation of full length human Nurr1 expressed in SKNBE(2) cells co-transfected with RXRalpha and luciferase reporter plasmid harboring NBRE response element assessed as increase in luciferase activity incubated for 18 hrs by luciferase reporter-gene assay; conditions: SKNBE2, filed as modulator; in short: as §1
[6] = molecular target: Nuclear receptor subfamily 4 group A member 3 (Homo sapiens) (UniProt Q92570); experiment: Modulation of full length human NOR1 expressed in SK-N-BE(2) cells co-transfected with RXRalpha and luciferase reporter plasmid harboring NBRE response element assessed as increase in luciferase activity incubated for 18 by luciferase reporter gene assay; conditions: SKNBE2, filed as modulator, time 18.0 hrs
In short: (§2)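 Cells seeded at 1.5 million per 10-cm dish. Next day they were transfected (Lipofectamine 2000) with full-length Nur77 or NOR-1 expression plasmid, either alone (2 μg) or 1 μg plus full-length RXRα (1 μg), and 3xNBRE- or 3xNurRE-luciferase reporter (6 μg), 18 h. Cells replated at 10,000/well, 4 h, then ligand dose response added in quadruplicate for 18 h. Luciferase luminescence read.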

[7] = molecular target: Nuclear receptor subfamily 4immunitygroup A member 1 (Homo sapiens) (UniProt P22736); experiment: Modulation of full length human Nur77 expressed in HEK293 cells co-transfected with RXRalpha and luciferase reporter plasmid harboring NurRE response element assessed as increase in luciferase activity incubated for 18 hrs by luciferase reporter gene assay; conditions: filed as modulator; in short: as §2
[8] = molecular target: Nuclear receptor subfamily 4 group A member 3 (Homo sapiens) (UniProt Q92570); experiment: Modulation of full length human NOR1 expressed in HEK293 cells co-transfected with luciferase reporter plasmid harboring NurRE response element assessed as increase in luciferase activity incubated for 18 hrs by luciferase reporter gene assay; conditions: filed as modulator
In short: (§3)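 Full-length NOR-1 plasmid was transfected via Lipofectamine 2000, either alone (2 μg) or at 1 μg with full-length RXRα (1 μg). It was paired with a 3xNBRE or 3xNurRE luciferase reporter (6 μg), 8 μg total DNA, for 18 h. Cells were replated at 10,000/well for 4 h, then given a full ligand dose response or vehicle in quadruplicate for 18 h. Luciferase was read; no EC50/IC50 was fitted.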

[9] = molecular target: Nuclear receptor subfamily 4 group A member 3 (Homo sapiens) (UniProt Q92570); experiment: Modulation of full length human NOR1 expressed in HEK293T cells co-transfected with RXRalpha luciferase reporter plasmid harboring NBRE response element assessed as increase in luciferase activity incubated for 18 hrs by luciferase reporter gene assay; conditions: filed as modulator; in short: as §3
[10] = molecular target: Nuclear receptor subfamily 4 group A member 3 (Homo sapiens) (UniProt Q92570); experiment: Modulation of full length human NOR1 expressed in SK-N-BE(2) cells co-transfected with luciferase reporter plasmid harboring NBRE response element assessed as increase in luciferase activity incubated for 18 by luciferase reporter gene assay; conditions: SKNBE2, filed as modulator, time 18.0 hrs; in short: as §2
[11] = molecular target: Nuclear receptor subfamily 4immunitygroup A member 1 (Homo sapiens) (UniProt P22736); experiment: Modulation of full length human Nur77 expressed in SK-N-BE(2) cells co-transfected with RXRalpha and luciferase reporter plasmid harboring NurRE response element assessed as increase in luciferase activity incubated for 18 by luciferase reporter gene assay; conditions: SKNBE2, filed as modulator, time 18.0 hrs; in short: as §2
[12] = molecular target: Nuclear receptor subfamily 4immunitygroup A member 1 (Homo sapiens) (UniProt P22736); experiment: Modulation of full length human Nur77 expressed in SK-N-BE(2) cells co-transfected with luciferase reporter plasmid harboring NurRE response element assessed as increase in luciferase activity incubated for 18 by luciferase reporter gene assay; conditions: SKNBE2, filed as modulator, time 18.0 hrs; in short: as §2
[13] = molecular target: Nuclear receptor subfamily 4immunitygroup A member 1 (Homo sapiens) (UniProt P22736); experiment: Modulation of full length human Nur77 expressed in PC12 cells co-transfected with luciferase reporter plasmid harboring NurRE response element assessed as increase in luciferase activity incubated for 18 by luciferase reporter gene assay; conditions: PC-12, filed as modulator, time 18.0 hrs; in short: as §2
[14] = molecular target: Nuclear receptor subfamily 4immunitygroup A member 1 (Homo sapiens) (UniProt P22736); experiment: Modulation of full length human Nur77 expressed in PC12 cells co-transfected with RXRalpha and luciferase reporter plasmid harboring NBRE response element assessed as increase in luciferase activity incubated for 18 by luciferase reporter gene assay; conditions: PC-12, filed as modulator, time 18.0 hrs; in short: as §2
[15] = molecular target: Nuclear receptor subfamily 4 group A member 3 (Homo sapiens) (UniProt Q92570); experiment: Modulation of full length human NOR1 expressed in PC12 cells co-transfected with luciferase reporter plasmid harboring NBRE response element assessed as increase in luciferase activity incubated for 18 by luciferase reporter gene assay; conditions: PC-12, filed as modulator, time 18.0 hrs; in short: as §3
[16] = molecular target: Nuclear receptor subfamily 4 group A member 3 (Homo sapiens) (UniProt Q92570); experiment: Modulation of full length human NOR1 expressed in PC12 cells co-transfected with luciferase reporter plasmid harboring NurRE response element assessed as increase in luciferase activity incubated for 18 by luciferase reporter gene assay; conditions: PC-12, filed as modulator, time 18.0 hrs; in short: as §3
[17] = molecular target: Nuclear receptor subfamily 4 group A member 3 (Homo sapiens) (UniProt Q92570); experiment: Modulation of full length human NOR1 expressed in PC12 cells co-transfected with RXRalpha and luciferase reporter plasmid harboring NBRE response element assessed as increase in luciferase activity incubated for 18 by luciferase reporter gene assay; conditions: PC-12, filed as modulator, time 18.0 hrs; in short: as §3

Measured: Activity

Sequence of Nuclear receptor subfamily 4 group A member 3 (Homo sapiens) (Q92570 whole entry): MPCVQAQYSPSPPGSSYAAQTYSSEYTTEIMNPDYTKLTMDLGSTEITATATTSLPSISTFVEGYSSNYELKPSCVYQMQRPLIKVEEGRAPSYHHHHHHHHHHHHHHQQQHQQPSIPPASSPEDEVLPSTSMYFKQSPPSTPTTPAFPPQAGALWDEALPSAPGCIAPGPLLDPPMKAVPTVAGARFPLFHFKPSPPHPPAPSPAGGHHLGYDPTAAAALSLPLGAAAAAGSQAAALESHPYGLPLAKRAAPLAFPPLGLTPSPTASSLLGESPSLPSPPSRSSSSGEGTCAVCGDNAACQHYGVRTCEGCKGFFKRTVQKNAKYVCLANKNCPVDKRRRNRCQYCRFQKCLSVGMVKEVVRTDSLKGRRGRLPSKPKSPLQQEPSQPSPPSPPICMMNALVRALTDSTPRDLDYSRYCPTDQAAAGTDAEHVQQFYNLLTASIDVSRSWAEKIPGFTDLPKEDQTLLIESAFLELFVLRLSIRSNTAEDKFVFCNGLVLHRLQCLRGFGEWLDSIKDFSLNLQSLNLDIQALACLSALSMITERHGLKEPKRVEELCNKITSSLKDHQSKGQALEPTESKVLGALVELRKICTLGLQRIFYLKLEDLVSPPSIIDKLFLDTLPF
Sequence of Nuclear receptor subfamily 4immunitygroup A member 1 (Homo sapiens) (P22736 whole entry): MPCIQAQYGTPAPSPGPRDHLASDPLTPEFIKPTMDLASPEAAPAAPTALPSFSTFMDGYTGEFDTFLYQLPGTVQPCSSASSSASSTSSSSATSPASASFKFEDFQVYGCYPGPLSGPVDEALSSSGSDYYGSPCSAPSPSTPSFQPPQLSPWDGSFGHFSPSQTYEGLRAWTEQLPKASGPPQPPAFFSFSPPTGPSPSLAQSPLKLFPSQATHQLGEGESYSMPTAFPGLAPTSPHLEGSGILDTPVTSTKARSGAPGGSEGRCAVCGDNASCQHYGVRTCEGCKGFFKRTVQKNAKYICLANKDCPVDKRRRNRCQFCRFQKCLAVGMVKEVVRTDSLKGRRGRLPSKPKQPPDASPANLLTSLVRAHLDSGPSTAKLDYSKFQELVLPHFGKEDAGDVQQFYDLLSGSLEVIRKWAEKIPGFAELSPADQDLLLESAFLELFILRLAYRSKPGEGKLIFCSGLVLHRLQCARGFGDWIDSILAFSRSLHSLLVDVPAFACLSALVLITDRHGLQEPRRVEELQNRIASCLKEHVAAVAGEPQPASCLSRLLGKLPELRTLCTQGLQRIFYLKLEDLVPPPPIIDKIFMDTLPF
Sequence of Nuclear receptor subfamily 4 group A member 2 (Homo sapiens) (P43354 whole entry): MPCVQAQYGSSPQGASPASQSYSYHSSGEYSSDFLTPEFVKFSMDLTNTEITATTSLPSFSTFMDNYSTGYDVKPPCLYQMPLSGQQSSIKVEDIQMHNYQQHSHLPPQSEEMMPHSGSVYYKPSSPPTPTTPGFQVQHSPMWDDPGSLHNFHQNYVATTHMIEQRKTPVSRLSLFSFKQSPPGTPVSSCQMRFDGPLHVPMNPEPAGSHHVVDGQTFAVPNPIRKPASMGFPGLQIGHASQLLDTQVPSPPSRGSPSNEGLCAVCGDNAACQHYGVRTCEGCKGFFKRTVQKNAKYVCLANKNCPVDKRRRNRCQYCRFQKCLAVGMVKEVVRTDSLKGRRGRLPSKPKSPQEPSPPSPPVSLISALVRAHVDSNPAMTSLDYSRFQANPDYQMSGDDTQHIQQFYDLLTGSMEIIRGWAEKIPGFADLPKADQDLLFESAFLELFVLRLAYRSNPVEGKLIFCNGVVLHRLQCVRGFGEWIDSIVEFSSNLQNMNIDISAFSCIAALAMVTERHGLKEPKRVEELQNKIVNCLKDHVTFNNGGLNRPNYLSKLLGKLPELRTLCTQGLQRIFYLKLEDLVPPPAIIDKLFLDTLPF

CCCCCCCC(=O)c1c(O)cc(O)cc1CC(=O)OCC [CYTOSPORONE B]
active: [1] Dose-Dependent Effect | [2] Dose-Dependent Effect | [3] Dose-Dependent Effect | [4] Dose-Dependent Effect | [5] Dose-Dependent Effect | [6] Dose-Dependent Effect | [7] Dose-Dependent Effect | [8] Dose-Dependent Effect | [9] Dose-Dependent Effect | [10] Dose-Dependent Effect | [11] Dose-Dependent Effect | [12] Dose-Dependent Effect | [13] Dose-Dependent Effect | [14] Dose-Dependent Effect | [15] Dose-Dependent Effect | [16] Dose-Dependent Effect | [17] Dose-Dependent Effect

CCN(CC)Cc1cc(Nc2ccnc3cc(Cl)ccc23)ccc1O [AMODIAQUINE]
active: [1] Dose-Dependent Effect | [2] Dose-Dependent Effect | [3] Dose-Dependent Effect | [4] Dose-Dependent Effect | [5] Dose-Dependent Effect | [6] Dose-Dependent Effect | [7] Dose-Dependent Effect | [8] Dose-Dependent Effect | [9] Dose-Dependent Effect | [10] Dose-Dependent Effect | [11] Dose-Dependent Effect | [12] Dose-Dependent Effect | [13] Dose-Dependent Effect | [14] Dose-Dependent Effect | [15] Dose-Dependent Effect | [16] Dose-Dependent Effect | [17] Dose-Dependent Effect

CCN(CC)CCCC(C)Nc1ccnc2cc(Cl)ccc12 (stereo unspecified) [CHLOROQUINE]
active: [1] Dose-Dependent Effect | [2] Dose-Dependent Effect | [3] Dose-Dependent Effect | [4] Dose-Dependent Effect | [5] Dose-Dependent Effect | [6] Dose-Dependent Effect | [7] Dose-Dependent Effect | [8] Dose-Dependent Effect | [9] Dose-Dependent Effect | [10] Dose-Dependent Effect | [11] Dose-Dependent Effect | [12] Dose-Dependent Effect | [13] Dose-Dependent Effect | [14] Dose-Dependent Effect | [15] Dose-Dependent Effect | [16] Dose-Dependent Effect | [17] Dose-Dependent Effect

Reference: ChEMBL document CHEMBL5030505, “Assessment of NR4A Ligands That Directly Bind and Modulate the Orphan Nuclear Receptor Nurr1” (J Med Chem, 2020)
